According to ChEMBL document CHEMBL1811786, “Identification of MK-5710 ((8aS)-8a-methyl-1,3-dioxo-2-[(1S,2R)-2-phenylcyclo- propyl]-N-(1-phenyl-1H-pyrazol-5-yl)hexahydro-imidazo[1,5-a]pyrazine-7(1H)-carboxamide), a potent smoothened antagonist for use in Hedgehog pathway dependent malignancies, part 2” (Bioorg Med Chem Lett, 2011):

Key:
[1] = molecular target: Cytochrome P450 3A4 (Homo sapiens, UniProt P08684); test: Inhibition of CYP3A4; format: ADME
[2] = tested on: Mus musculus; test: Toxicity in mouse medulloblastoma allograft model assessed as adverse effects at 160 mg/kg, po bid for 3 weeks; format: organism-based; set-up: dose 160 mg/kg, route oral; settings: in vivo, 504 h
How it was run: (§1)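 Primary mouse medulloblastoma allograft, subcutaneous. Mice randomized when tumors averaged 400 mm³. Oral dosing for 3 weeks, bid at 40, 80, 120 or 160 mg/kg, or 80 mg/kg qd. Compound given as a suspension in 0.24% SDS/0.5% Methocel, with a BID vehicle control. Tumor volume tracked over days; body weight, physical signs and mortality monitored.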

[3] = Half life in rat; format: ADME, organism-based; settings: in vivo
[4] = Half life in dog; format: ADME, organism-based, Canis lupus familiaris; settings: in vivo
[5] = Volume of distribution at steady state in rat; format: ADME, organism-based; settings: in vivo, read-out: Vdss
[6] = molecular target: Cytochrome P450 2C9 (Homo sapiens, UniProt P11712); test: Inhibition of CYP2C9; format: ADME
[7] = molecular target: T1, Protein smoothened (Homo sapiens, UniProt Q99835); test: Displacement of BODIPY-cyclopamine from human Smo expressed in HEK293 cells in presence of 20% normal human serum; format: cell-based
How it was run: (§2)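 Competition binding: displacement of fluorescently labeled bodipy-cyclopamine from recombinant human Smo expressed in HEK-293 cells. Run in 2% fetal calf serum and, separately, in 20% normal human serum. IC50 values are means of at least five experiments.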

[8] = tested on: Mus musculus; test: Inhibition of Shh pathway in mouse medulloblastoma allograft model assessed as reduction in tumor Gli-1 mRNA expression at 80 mg/kg, po administered as single dose measured after 8 hrs; format: functional
How it was run: (§3)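 Tumor-bearing medulloblastoma mice given a single oral 80 mg/kg dose. Tumor biopsies taken at timepoints up to 24 h; Hh-pathway inhibition measured as reduction of Gli-1 mRNA.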

[9] = Oral bioavailability in dog; format: ADME, organism-based, Canis lupus familiaris; settings: in vivo
[10] = Oral bioavailability in rat; format: ADME, organism-based; settings: in vivo
[11] = tested on: Mus musculus; test: Inhibition of Shh pathway in mouse medulloblastoma allograft model assessed as reduction in tumor Gli-1 mRNA expression at 80 mg/kg, po administered as single dose; format: functional, organism-based; set-up: dose 80 mg/kg; settings: TDE = time-dependent effect; how it was run: as §3
[12] = tested on: Mus musculus; test: Toxicity in mouse medulloblastoma allograft model assessed as adverse effects at 120 mg/kg, po bid for 3 weeks; format: organism-based; set-up: dose 120 mg/kg, route oral; settings: in vivo, 504 h; how it was run: as §1
[13] = Inhibition of Voltage-gated sodium channel at 30 uM
[14] = Cmax in iv dosed dog; format: ADME, organism-based, Canis lupus familiaris; set-up: route intravenous; settings: in vivo
[15] = Volume of distribution at steady state in dog; format: ADME, organism-based, Canis lupus familiaris; settings: in vivo, read-out: Vdss
[16] = tested on: Mus musculus; test: Inhibition of Shh pathway in mouse medulloblastoma allograft model assessed as reduction in tumor Gli-1 mRNA expression at 80 mg/kg, po administered as single dose measured after 6 hrs; format: functional; how it was run: as §3
[17] = tested on: Mus musculus; test: Inhibition of Shh pathway in mouse medulloblastoma allograft model assessed as reduction in tumor Gli-1 mRNA expression at 80 mg/kg, po administered as single dose measured after 4 hrs; format: functional; how it was run: as §3
[18] = species on record: Rattus norvegicus; test: Clearance in rat; format: ADME, organism-based; settings: in vivo
[19] = tested on: Canis familiaris; test: Toxicity in iv dosed vagotomized dog assessed as change in hemodynamic parameters; format: organism-based, Canis lupus familiaris; settings: in vivo
[20] = tested on: Mus musculus; test: Toxicity in mouse medulloblastoma allograft model assessed as adverse effects at 40 mg/kg, po bid for 3 weeks; format: organism-based; set-up: dose 40 mg/kg, route oral; settings: in vivo, 504 h; how it was run: as §1
[21] = species on record: Canis familiaris; test: Clearance in dog; format: ADME, organism-based, Canis lupus familiaris; settings: in vivo
[22] = molecular target: T1, Protein smoothened; test: Displacement of BODIPY-cyclopamine from human Smo expressed in HEK293 cells in presence of 2% fetal calf serum; format: cell-based; how it was run: as §2
[23] = molecular target: hERG (KCNH2) (Homo sapiens, UniProt Q12809); test: Inhibition of human ERG at 30 uM
[24] = molecular target: Cytochrome P450 2D6 (Homo sapiens, UniProt P10635); test: Inhibition of CYP2D6; format: ADME
[25] = tested on: Canis familiaris; test: Toxicity in iv dosed vagotomized dog assessed as change in cardiovascular parameters; format: organism-based, Canis lupus familiaris, Heart; settings: in vivo
[26] = tested on: Mus musculus; test: Toxicity in mouse medulloblastoma allograft model assessed as adverse effects at 80 mg/kg, po bid for 3 weeks; format: organism-based; set-up: dose 80 mg/kg, route oral; settings: in vivo, 504 h; how it was run: as §1
[27] = tested on: Mus musculus; test: Toxicity in mouse medulloblastoma allograft model assessed as adverse effects at 80 mg/kg, po qd for 3 weeks; format: organism-based; set-up: dose 80 mg/kg, route oral; settings: in vivo, 504 h; how it was run: as §1

T1 sequence (Q99835 whole entry): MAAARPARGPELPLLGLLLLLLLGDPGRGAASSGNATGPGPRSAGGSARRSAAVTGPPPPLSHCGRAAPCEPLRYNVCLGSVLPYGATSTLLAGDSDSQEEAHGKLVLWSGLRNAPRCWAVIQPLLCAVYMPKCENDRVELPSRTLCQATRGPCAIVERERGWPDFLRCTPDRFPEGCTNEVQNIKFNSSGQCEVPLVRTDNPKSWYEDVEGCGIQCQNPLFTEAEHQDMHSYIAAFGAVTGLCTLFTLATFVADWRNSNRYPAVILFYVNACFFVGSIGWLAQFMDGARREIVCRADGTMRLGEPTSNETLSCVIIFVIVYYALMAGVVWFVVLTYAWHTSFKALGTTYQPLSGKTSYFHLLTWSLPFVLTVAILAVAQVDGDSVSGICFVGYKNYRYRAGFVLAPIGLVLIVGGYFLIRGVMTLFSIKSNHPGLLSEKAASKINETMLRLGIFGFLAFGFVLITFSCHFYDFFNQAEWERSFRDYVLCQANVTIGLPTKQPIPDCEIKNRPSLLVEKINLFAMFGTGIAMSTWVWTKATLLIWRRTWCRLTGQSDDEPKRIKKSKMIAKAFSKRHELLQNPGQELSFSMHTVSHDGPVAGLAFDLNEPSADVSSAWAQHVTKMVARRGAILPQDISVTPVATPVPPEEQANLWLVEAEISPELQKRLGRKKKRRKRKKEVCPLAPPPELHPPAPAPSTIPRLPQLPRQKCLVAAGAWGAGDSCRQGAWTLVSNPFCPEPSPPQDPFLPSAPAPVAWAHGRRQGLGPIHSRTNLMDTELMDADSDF
Chain of Cytochrome P450 3A4 (P08684 whole entry): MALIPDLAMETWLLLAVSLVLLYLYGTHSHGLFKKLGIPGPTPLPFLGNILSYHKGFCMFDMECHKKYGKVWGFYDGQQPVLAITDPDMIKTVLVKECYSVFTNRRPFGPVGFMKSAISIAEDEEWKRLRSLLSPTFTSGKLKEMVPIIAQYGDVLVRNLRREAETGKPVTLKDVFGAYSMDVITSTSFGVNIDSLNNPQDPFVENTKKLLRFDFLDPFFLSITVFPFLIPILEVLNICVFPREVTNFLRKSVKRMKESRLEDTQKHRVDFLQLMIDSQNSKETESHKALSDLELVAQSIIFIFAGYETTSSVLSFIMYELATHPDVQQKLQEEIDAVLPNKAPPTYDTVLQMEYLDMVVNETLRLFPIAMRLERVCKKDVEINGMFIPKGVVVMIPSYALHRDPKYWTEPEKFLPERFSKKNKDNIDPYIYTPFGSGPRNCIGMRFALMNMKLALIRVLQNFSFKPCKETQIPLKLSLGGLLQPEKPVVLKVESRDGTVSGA
Chain of Cytochrome P450 2D6 (P10635 whole entry): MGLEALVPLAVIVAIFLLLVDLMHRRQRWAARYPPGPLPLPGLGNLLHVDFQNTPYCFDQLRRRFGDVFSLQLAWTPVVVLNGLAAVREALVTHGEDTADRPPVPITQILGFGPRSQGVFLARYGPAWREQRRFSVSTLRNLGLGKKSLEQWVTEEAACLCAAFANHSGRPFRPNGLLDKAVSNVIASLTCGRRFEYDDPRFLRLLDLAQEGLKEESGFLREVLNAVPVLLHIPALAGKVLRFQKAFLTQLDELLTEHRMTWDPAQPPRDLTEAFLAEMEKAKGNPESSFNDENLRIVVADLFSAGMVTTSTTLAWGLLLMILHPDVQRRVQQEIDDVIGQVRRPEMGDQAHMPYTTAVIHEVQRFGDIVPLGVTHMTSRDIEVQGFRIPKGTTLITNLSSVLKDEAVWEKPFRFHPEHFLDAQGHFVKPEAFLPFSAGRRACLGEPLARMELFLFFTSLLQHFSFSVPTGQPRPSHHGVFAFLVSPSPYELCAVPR
Chain of hERG (KCNH2) (Q12809 whole entry): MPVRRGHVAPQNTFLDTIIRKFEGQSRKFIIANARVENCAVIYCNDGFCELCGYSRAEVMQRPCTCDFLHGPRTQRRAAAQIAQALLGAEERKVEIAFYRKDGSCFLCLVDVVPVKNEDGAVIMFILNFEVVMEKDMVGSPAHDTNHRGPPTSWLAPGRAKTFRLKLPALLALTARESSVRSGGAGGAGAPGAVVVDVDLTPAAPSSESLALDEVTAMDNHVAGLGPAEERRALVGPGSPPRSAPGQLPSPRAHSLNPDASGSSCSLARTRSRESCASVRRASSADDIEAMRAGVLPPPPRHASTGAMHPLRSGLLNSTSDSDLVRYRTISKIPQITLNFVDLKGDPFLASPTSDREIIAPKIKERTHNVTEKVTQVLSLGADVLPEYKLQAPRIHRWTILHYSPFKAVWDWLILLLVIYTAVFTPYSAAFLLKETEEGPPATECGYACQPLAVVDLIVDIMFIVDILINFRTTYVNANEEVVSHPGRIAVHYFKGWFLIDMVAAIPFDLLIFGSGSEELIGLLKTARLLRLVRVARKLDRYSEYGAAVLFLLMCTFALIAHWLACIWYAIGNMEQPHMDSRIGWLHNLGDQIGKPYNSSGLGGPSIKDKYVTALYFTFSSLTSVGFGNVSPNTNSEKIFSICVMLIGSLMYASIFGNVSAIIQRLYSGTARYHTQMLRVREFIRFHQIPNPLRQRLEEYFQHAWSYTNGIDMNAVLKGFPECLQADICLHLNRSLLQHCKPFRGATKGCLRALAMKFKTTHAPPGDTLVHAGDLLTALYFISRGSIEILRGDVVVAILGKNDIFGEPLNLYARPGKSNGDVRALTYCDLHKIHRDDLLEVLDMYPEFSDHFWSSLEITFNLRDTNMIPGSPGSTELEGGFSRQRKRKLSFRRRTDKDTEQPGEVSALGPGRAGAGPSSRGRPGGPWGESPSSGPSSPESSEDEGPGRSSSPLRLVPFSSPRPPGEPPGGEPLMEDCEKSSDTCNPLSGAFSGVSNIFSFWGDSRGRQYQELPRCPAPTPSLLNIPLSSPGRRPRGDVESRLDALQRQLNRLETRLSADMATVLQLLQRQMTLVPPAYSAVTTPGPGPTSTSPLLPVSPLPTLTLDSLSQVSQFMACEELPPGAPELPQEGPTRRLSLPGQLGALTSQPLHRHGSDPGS
Chain of Cytochrome P450 2C9 (P11712 whole entry): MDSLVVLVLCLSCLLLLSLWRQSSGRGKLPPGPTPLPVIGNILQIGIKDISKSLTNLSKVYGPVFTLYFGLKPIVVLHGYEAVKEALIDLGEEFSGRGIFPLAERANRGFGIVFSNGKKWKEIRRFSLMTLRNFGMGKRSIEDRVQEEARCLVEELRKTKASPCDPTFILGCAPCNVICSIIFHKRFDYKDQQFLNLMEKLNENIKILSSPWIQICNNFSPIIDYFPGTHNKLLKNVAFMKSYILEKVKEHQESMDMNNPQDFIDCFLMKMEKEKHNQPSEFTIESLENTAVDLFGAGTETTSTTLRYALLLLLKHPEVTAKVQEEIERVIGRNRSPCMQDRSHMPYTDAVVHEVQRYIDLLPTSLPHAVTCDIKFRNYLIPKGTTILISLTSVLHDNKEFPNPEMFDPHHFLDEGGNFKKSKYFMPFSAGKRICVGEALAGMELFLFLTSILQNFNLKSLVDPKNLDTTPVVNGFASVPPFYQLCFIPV

For `C[C@@]12CN(C(=O)Nc3ccnn3-c3ccccc3)CCN1C(=O)N([C@H]1C[C@@H]1c1ccccc1)C2=O`, the IC50 [1] was greater than 40000 nM, the Activity [2] was “Non-toxic” and the half-life [3] was 5.1 h. The half-life [4] was 1.1 h, the Vd [5] was 2.9 L/kg and the IC50 [6] was greater than 40000 nM. It also gave an IC50 [7] of 22 nM, an inhibition in vivo at 80 mg/kg [8] greater than 85% and a bioavailability [9] of 52%. The bioavailability [10] was 40%, the inhibition [11] was “tde” and the Activity [12] was “Non-toxic”. The inhibition [13] was 45%, the Cmax [14] was 16 µM and the Vd [15] was 2 L/kg. The inhibition in vivo at 80 mg/kg [16] was greater than 85%, the inhibition in vivo at 80 mg/kg [17] was 77% and the clearance [18] was 22 mL/min/kg. The Activity [19] was “Non-toxic”, the Activity [20] was “Non-toxic” and the clearance [21] was 22 mL/min/kg. The IC50 [22] was 13 nM, the inhibition at 30 µM [23] was 27% and the IC50 [24] was greater than 40000 nM. For the same compound, the Activity [25] was “Non-toxic”, the Activity [26] was “Non-toxic” and the Activity [27] was “Non-toxic”.
